Measured values as given in ChEMBL document CHEMBL1140872, “Discovery of a potent and selective inhibitor for human carbonyl reductase 1 from propionate scanning applied to the macrolide zearalenone” (Bioorg Med Chem, 2009).

Legend:
[1] = molecular target: T1, Carbonyl reductase [NADPH] 1 (Homo sapiens) (UniProt P16152); experiment: Binding affinity to human recombinant carbonyl reductase 1 expressed in Escherichia coli assessed as thermal shift by differential scanning fluorimetry in absence of cofactor
T1 sequence (whole entry): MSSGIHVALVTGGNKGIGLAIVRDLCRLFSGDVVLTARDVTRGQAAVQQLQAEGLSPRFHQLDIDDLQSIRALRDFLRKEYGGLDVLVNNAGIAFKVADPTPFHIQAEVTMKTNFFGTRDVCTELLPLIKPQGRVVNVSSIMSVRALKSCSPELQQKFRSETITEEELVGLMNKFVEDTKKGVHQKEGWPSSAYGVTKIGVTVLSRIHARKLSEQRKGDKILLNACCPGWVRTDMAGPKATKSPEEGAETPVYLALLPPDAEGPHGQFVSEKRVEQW
Outline: (§1)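 Thermal-shift (DSF) binding assay with purified recombinant catalytic domains or proteins carrying an N- or C-terminal His6 tag or GST fusion. Purity was >95% by SDS/PAGE and identity was confirmed by MS. Protein was at 2 µM final in 10 mM HEPES pH 7.5 and 150 mM NaCl. Tm shift is reported, with 2 °C as the threshold for binding.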

[2] = molecular target: Serine/threonine-protein kinase 10 (Homo sapiens) (UniProt O94804); experiment: Binding affinity to human recombinant LOK expressed in Escherichia coli assessed as thermal shift by differential scanning fluorimetry; outline: as §1
Chain of Serine/threonine-protein kinase 10 (Homo sapiens) (O94804 whole entry, looked up): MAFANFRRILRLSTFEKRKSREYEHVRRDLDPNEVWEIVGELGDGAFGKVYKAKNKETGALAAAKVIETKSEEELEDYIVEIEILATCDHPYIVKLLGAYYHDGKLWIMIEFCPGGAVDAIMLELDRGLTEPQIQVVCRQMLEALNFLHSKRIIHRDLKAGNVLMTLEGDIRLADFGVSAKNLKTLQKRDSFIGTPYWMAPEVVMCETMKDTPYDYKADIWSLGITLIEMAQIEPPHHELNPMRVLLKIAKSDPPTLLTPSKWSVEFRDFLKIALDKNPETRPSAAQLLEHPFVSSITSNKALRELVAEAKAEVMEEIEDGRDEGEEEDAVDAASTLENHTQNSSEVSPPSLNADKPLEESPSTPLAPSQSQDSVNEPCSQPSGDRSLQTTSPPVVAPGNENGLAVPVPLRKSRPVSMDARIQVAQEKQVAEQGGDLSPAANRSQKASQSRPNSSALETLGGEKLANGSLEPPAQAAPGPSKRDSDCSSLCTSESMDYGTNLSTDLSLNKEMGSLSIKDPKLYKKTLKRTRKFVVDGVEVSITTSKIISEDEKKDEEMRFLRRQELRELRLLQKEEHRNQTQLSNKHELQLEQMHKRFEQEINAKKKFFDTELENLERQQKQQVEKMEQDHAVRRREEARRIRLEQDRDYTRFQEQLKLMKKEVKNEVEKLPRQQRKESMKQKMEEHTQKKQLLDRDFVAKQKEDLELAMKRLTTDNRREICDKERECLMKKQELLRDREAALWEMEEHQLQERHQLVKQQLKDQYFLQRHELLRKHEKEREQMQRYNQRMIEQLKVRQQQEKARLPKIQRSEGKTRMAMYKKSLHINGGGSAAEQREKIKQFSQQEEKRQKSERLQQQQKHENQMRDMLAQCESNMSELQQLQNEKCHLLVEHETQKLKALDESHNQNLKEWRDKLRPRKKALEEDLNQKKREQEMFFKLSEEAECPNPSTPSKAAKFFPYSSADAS

[3] = molecular target: T1, Carbonyl reductase [NADPH] 1 (Homo sapiens); experiment: Binding affinity to human recombinant carbonyl reductase 1 expressed in Escherichia coli assessed as thermal shift by differential scanning fluorimetry in presence of NADP+; outline: as §1
[4] = molecular target: T2, Carbonyl reductase [NADPH] 3 (Homo sapiens) (UniProt O75828); experiment: Binding affinity to human recombinant carbonyl reductase 3 expressed in Escherichia coli assessed as thermal shift by differential scanning fluorimetry in presence of NADPH; outline: as §1
T2 sequence (whole entry): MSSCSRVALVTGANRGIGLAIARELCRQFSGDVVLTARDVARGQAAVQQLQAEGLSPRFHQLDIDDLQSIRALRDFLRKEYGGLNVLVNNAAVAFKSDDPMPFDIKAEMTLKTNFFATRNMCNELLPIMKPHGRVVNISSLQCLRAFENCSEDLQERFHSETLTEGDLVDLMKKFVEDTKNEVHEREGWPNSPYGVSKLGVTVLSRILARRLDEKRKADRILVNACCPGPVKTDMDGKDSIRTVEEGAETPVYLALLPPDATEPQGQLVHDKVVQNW

[5] = molecular target: Casein kinase I isoform gamma-1 (Homo sapiens) (UniProt Q9HCP0); experiment: Binding affinity to human recombinant CSNK1G1 expressed in Escherichia coli assessed as thermal shift by differential scanning fluorimetry; outline: as §1
Chain of Casein kinase I isoform gamma-1 (Homo sapiens) (Q9HCP0 whole entry, looked up, canonical isoform): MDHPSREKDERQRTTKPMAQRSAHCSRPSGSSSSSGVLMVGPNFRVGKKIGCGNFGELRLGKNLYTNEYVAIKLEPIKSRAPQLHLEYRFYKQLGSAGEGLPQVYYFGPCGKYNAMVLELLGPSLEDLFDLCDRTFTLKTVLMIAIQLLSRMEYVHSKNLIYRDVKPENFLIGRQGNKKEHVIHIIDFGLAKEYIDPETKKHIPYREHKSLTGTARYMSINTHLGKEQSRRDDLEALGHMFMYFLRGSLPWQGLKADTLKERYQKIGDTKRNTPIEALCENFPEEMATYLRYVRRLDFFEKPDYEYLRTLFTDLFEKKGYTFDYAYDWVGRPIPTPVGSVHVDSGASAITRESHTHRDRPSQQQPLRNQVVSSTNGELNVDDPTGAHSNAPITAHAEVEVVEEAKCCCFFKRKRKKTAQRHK

[6] = molecular target: Tyrosine-protein kinase Fes/Fps (Homo sapiens) (UniProt P07332); experiment: Binding affinity to human recombinant FES expressed in Escherichia coli assessed as thermal shift by differential scanning fluorimetry; outline: as §1
Chain of Tyrosine-protein kinase Fes/Fps (Homo sapiens) (P07332 whole entry): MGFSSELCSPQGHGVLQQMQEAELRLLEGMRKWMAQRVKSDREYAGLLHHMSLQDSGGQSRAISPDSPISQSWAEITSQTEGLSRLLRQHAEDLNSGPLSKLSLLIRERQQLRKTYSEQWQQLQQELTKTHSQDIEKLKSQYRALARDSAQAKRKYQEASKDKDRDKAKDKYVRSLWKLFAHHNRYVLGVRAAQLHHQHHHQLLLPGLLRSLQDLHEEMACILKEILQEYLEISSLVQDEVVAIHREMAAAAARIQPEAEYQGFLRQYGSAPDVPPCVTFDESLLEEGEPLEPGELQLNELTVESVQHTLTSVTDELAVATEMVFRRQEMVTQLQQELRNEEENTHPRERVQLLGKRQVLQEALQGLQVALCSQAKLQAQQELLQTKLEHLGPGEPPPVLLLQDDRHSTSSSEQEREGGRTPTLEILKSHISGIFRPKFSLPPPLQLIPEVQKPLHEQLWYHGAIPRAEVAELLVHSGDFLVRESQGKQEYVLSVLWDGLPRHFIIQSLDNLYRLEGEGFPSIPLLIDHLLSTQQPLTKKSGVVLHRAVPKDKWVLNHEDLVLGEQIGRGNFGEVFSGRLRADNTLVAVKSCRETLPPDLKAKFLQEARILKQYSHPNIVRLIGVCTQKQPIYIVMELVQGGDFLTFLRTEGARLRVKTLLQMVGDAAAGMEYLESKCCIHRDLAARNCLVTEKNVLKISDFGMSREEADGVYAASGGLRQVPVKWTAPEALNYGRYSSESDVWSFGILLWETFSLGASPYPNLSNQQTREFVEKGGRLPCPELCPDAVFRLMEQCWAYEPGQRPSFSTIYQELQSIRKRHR

[7] = molecular target: Serine/threonine-protein kinase pim-1 (Homo sapiens) (UniProt P11309); experiment: Binding affinity to human recombinant PIM1 expressed in Escherichia coli assessed as thermal shift by differential scanning fluorimetry; outline: as §1
Chain of Serine/threonine-protein kinase pim-1 (Homo sapiens) (P11309 whole entry, looked up): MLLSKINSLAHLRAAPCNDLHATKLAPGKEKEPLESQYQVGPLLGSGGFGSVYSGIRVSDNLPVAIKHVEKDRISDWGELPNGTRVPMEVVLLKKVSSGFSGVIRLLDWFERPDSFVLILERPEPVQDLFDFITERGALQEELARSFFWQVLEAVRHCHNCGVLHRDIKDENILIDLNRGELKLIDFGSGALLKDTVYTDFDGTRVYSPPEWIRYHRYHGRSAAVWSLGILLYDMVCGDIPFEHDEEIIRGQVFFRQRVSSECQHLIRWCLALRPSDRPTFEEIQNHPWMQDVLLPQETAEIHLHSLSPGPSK

[8] = molecular target: T3, Cyclin-G-associated kinase (Homo sapiens) (UniProt O14976); experiment: Binding affinity to human recombinant GAK expressed in Escherichia coli assessed as thermal shift by differential scanning fluorimetry; outline: as §1
T3 sequence (whole entry): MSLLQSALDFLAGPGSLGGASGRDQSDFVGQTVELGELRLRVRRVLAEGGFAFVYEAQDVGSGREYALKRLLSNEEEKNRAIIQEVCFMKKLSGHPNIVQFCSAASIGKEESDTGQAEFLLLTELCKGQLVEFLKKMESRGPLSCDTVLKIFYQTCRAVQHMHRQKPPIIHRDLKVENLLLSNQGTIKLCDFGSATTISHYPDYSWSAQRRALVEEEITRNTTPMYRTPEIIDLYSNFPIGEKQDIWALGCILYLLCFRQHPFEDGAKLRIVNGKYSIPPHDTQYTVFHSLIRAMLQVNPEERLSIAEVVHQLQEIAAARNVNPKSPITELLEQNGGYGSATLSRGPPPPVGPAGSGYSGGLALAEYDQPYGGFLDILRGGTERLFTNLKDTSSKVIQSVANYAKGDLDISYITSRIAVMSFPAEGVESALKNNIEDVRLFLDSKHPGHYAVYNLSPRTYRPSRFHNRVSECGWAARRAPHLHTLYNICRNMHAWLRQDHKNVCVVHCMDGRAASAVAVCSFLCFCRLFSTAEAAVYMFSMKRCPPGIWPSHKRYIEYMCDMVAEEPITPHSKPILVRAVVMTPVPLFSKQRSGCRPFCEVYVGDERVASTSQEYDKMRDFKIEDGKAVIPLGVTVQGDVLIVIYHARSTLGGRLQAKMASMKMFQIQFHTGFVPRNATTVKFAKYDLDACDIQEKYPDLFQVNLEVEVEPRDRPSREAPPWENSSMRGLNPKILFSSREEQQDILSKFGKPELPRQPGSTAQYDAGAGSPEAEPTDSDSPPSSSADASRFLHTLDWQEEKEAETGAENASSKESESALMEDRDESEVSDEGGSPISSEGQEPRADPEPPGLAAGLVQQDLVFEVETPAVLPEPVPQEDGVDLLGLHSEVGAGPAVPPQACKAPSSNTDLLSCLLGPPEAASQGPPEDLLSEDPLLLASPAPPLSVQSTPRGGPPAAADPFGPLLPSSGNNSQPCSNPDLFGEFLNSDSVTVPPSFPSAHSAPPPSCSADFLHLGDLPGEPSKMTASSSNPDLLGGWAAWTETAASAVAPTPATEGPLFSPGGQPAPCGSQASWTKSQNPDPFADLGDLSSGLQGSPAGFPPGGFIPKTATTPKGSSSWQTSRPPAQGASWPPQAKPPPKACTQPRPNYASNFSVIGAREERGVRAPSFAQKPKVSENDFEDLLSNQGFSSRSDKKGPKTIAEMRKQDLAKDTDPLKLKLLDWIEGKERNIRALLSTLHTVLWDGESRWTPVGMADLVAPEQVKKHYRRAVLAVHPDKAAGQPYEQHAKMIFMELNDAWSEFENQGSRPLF

Structure (SMILES)	Tm [1]	Tm [2]	Tm [3]	Tm [4]	Tm [5]	Tm [6]	Tm [7]	Tm [8]
C[C@H]1CCCC(=O)CCC/C=C/c2cc(O)cc(O)c2C(=O)O1	< 2 °C	4.6 °C	3.6 °C	< 2 °C	< 2 °C	< 2 °C	3 °C	2.4 °C
COC1=C2C[C@@H](C)C[C@H](OC)[C@H](O)[C@@H](C)/C=C(\C)[C@H](OC(N)=O)[C@@H](OC)/C=C\C=C(/C)C(=O)NC(=CC1=O)C2=O	< 2 °C	< 2 °C	< 2 °C	< 2 °C	< 2 °C	< 2 °C	< 2 °C	< 2 °C
C[C@H]1CCCC(=O)[C@@H](C)CC/C=C/c2cc(O)cc(O)c2C(=O)O1	< 2 °C	< 2 °C	3.9 °C	< 2 °C	< 2 °C	< 2 °C	2.2 °C	2.9 °C
COc1cc(O)c2c(c1)/C=C/CC[C@H](C)C(=O)CCC[C@H](C)OC2=O	< 2 °C	< 2 °C	< 2 °C	< 2 °C	< 2 °C	< 2 °C	< 2 °C	< 2 °C
COc1cc2c(c(OC)c1)C(=O)O[C@@H](C)CCC[C@@H](O)[C@@H](C)CC/C=C/2	< 2 °C	< 2 °C	< 2 °C	< 2 °C	< 2 °C	< 2 °C	< 2 °C	< 2 °C
COc1cc2c(c(OC)c1)C(=O)O[C@@H](C)CCCC(=O)[C@@H](C)CC/C=C/2	< 2 °C	< 2 °C	< 2 °C	< 2 °C	< 2 °C	< 2 °C	< 2 °C	< 2 °C
C[C@@H]1C[C@H]2O[C@@H]2/C=C\C=C\C(=O)Cc2c(Cl)c(O)cc(O)c2C(=O)O1 [RADICICOL]	< 2 °C	< 2 °C	4.6 °C	< 2 °C	< 2 °C	< 2 °C	< 2 °C	< 2 °C
